# ChEMBL document CHEMBL1148007, “Synthesis of new S-derivatives of clubbed triazolyl thiazole as anti-Mycobacterium tuberculosis agents” (Bioorg Med Chem, 2007)
# Tests used:
# Pseudomonas aeruginosa = assay: Antibacterial activity against Pseudomonas aeruginosa at 50 to 100 uM after 24 hrs by well diffusion method; type: functional
# How it was run: (§1)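 Nutrient agar plates with 10 mm wells cut by cork borer; 24-h subcultured bacteria swabbed on. Compounds dissolved in chloroform, 50 to 100 μM added to wells, gentamycin as standard. Incubated 24 h at 24–28 °C; inhibition zone diameter measured and converted to percent inhibition.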
# [1] = test system: Mycobacterium tuberculosis; assay: Antitubercular activity against Mycobacterium tuberculosis H37Rv by MABA assay; type: functional
# How it was run: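 Actives re-tested at lower concentrations against H37Rv (ATCC 27294) in BACTEC 12B medium by Microplate Alamar Blue Assay. MIC taken as lowest concentration giving […] fluorescence reduction versus controls; rifampin reference.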
# [2] = test system: Mycobacterium tuberculosis; assay: Antitubercular activity against Mycobacterium tuberculosis H37Rv at 6.25 ug/mL by MABA assay; type: functional; settings: read-out: GI
# How it was run: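 Primary screen against M. tuberculosis H37Rv (ATCC 27294) in BACTEC 12B medium by broth microdilution Microplate Alamar Blue Assay; fluorescent compounds run instead in BACTEC 460 radiometric system. Compounds above 95% inhibition counted active.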
# [3] = Cytotoxicity against Vero-C1008 cells at 6.25 to 50 ug/mL by neutral red uptake assay; type: cell-based; settings: chlorocebus sabaeus
# How it was run: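 Vero-C-1008 cells exposed to 6.25 to 50 μg/mL compound; viability read by neutral red uptake.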
# Salmonella typhi = assay: Antibacterial activity against Salmonella typhi at 50 to 100 uM after 24 hrs by well diffusion method; type: functional, Salmonella enterica subsp. enterica serovar Typhi; parameters: unit not given here; how it was run: as §1
# Escherichia coli = assay: Antibacterial activity against Escherichia coli at 50 to 100 uM after 24 hrs by well diffusion method; type: functional; how it was run: as §1
# Staphylococcus aureus = assay: Antibacterial activity against Staphylococcus aureus at 50 to 100 uM after 24 hrs by well diffusion method; type: functional; how it was run: as §1
SMILES,inhibition zone (Pseudomonas aeruginosa),MIC [1],inhibition of growth at 6.25 µg/mL [2],Activity [3],Inhibition (Salmonella typhi),inhibition zone (Escherichia coli),inhibition zone (Staphylococcus aureus)
O=C(CCl)Nc1nc(Cc2nnc(S)n2NC(=O)c2cccc([N+](=O)[O-])c2)cs1,22 mm,6.25 µM,96%,Non-toxic,16,20 mm,22 mm
CC(=O)Nc1nc(Cc2nnc(SCC#N)n2NC(=O)c2ccc(Cl)cc2)cs1,20 mm,3.13 µM,96%,Non-toxic,24,23 mm,28 mm
NNC(=O)CSc1nnc(Cc2csc(NC(=O)c3ccccc3)n2)n1NC(=O)c1cccc([N+](=O)[O-])c1,24 mm,6.25 µM,100%,Non-toxic,20,17 mm,28 mm
O=C(CSc1nnc(Cc2csc(NC(=O)c3ccccc3)n2)n1NC(=O)c1cccc([N+](=O)[O-])c1)N/N=C/c1ccccc1,30 mm,0.39 µM,96%,Non-toxic,24,25 mm,32 mm
N#CCSc1nnc(Cc2csc(NC(=O)c3ccccc3)n2)n1NC(=O)c1cccc([N+](=O)[O-])c1,24 mm,< 6.25 µg/mL,96%,Non-toxic,17,22 mm,28 mm
CC(=O)Nc1nc(Cc2nnc(SCC(=O)NN)n2NC(=O)c2cccc([N+](=O)[O-])c2)cs1,23 mm,6.25 µM,100%,Non-toxic,17,22 mm,19 mm
NNC(=O)CSc1nnc(Cc2csc(NC(=O)CCl)n2)n1NC(=O)c1ccc(Cl)cc1,18 mm,6.25 µM,96%,Non-toxic,12,12 mm,16 mm
CC(=O)Nc1nc(Cc2nnc(SCC(=O)N/N=C/c3ccccc3)n2NC(=O)c2cccc([N+](=O)[O-])c2)cs1,31 mm,0.78 µM,100%,Non-toxic,26,24 mm,30 mm
NNC(=O)CSc1nnc(Cc2csc(NC(=O)c3ccccc3)n2)n1NC(=O)c1ccc(Cl)cc1,32 mm,6.25 µM,96%,Non-toxic,24,26 mm,32 mm
N#CCSc1nnc(Cc2csc(NC(=O)CCl)n2)n1NC(=O)c1ccc(Cl)cc1,28 mm,3.13 µM,96%,Non-toxic,16,26 mm,24 mm
Nn1c(S)nnc1Cc1csc(NC(=O)c2ccccc2)n1,20 mm,6.25 µM,96%,Non-toxic,14,18 mm,22 mm
COC(=O)CSc1nnc(Cc2csc(NC(=O)c3ccccc3)n2)n1NC(=O)c1cccc([N+](=O)[O-])c1,11 mm,< 6.25 µg/mL,–,Non-toxic,24,24 mm,22 mm
CC(=O)NNC(=O)CSc1nnc(Cc2csc(NC(=O)c3ccccc3)n2)n1NC(=O)c1ccc(Cl)cc1,24 mm,< 6.25 µg/mL,–,Non-toxic,19,21 mm,26 mm
Nn1c(S)nnc1CSc1nnc(Cc2csc(NC(=O)CCl)n2)n1NC(=O)c1ccc(Cl)cc1,20 mm,< 6.25 µg/mL,–,Non-toxic,20,22 mm,27 mm
O=C(CSc1nnc(Cc2csc(NC(=O)CCl)n2)n1NC(=O)c1cccc([N+](=O)[O-])c1)NNC(=O)c1ccccc1,18 mm,< 6.25 µg/mL,–,Non-toxic,18,10 mm,21 mm
CC(=O)Nc1nc(Cc2nnc(SCC(=O)NNC(=O)CCl)n2NC(=O)c2ccc(Cl)cc2)cs1,20 mm,< 6.25 µg/mL,–,Non-toxic,20,18 mm,25 mm

SMILES,inhibition zone (Pseudomonas aeruginosa),MIC [1],inhibition of growth at 6.25 µg/mL [2],Activity [3],Inhibition (Salmonella typhi),inhibition zone (Escherichia coli),inhibition zone (Staphylococcus aureus)
O=C(CCl)NNC(=O)CSc1nnc(Cc2csc(NC(=O)CCl)n2)n1NC(=O)c1cccc([N+](=O)[O-])c1,16 mm,< 6.25 µg/mL,–,Non-toxic,18,12 mm,14 mm
COC(=O)CSc1nnc(Cc2csc(NCCC(=O)O)n2)n1NC(=O)c1ccc(Cl)cc1,24 mm,< 6.25 µg/mL,–,Non-toxic,18,22 mm,26 mm
CC(=O)Nc1nc(Cc2nnc(SCc3nnc(S)n3N)n2NC(=O)c2cccc([N+](=O)[O-])c2)cs1,13 mm,< 6.25 µg/mL,–,Non-toxic,18,21 mm,18 mm
CC(=O)NNC(=O)CSc1nnc(Cc2csc(NC(C)=O)n2)n1NC(=O)c1ccc(Cl)cc1,19 mm,< 6.25 µg/mL,–,Non-toxic,23,20 mm,27 mm
NNC(=O)CSc1nnc(Cc2csc(NCCC(=O)O)n2)n1NC(=O)c1ccc(Cl)cc1,26 mm,< 6.25 µg/mL,–,Non-toxic,22,18 mm,23 mm
CC(=O)Nc1nc(Cc2nnc(SCC#N)n2NC(=O)c2cccc([N+](=O)[O-])c2)cs1,26 mm,< 6.25 µg/mL,–,Non-toxic,21,20 mm,22 mm
O=C(CCl)NNC(=O)CSc1nnc(Cc2csc(NC(=O)c3ccccc3)n2)n1NC(=O)c1ccc(Cl)cc1,23 mm,< 6.25 µg/mL,–,Non-toxic,22,19 mm,26 mm
CC(=O)Nc1nc(Cc2nnc(SCc3nnc(S)n3N)n2NC(=O)c2ccc(Cl)cc2)cs1,21 mm,< 6.25 µg/mL,–,Non-toxic,18,23 mm,28 mm
O=C(O)CCNc1nc(Cc2nnc(SCSc3nnc(Cc4csc(NCCC(=O)O)n4)n3NC(=O)c3ccc(Cl)cc3)n2NC(=O)c2ccc(Cl)cc2)cs1,29 mm,< 6.25 µg/mL,–,Non-toxic,20,22 mm,21 mm
Nn1c(S)nnc1CSc1nnc(Cc2csc(NCCC(=O)O)n2)n1NC(=O)c1cccc([N+](=O)[O-])c1,28 mm,< 6.25 µg/mL,–,Non-toxic,18,17 mm,26 mm
O=C(O)CCNc1nc(Cc2nnc(SCC(=O)NNC(=O)c3ccccc3)n2NC(=O)c2cccc([N+](=O)[O-])c2)cs1,10 mm,< 6.25 µg/mL,–,Non-toxic,14,10 mm,12 mm
COC(=O)CSc1nnc(Cc2csc(NC(=O)CCl)n2)n1NC(=O)c1ccc(Cl)cc1,16 mm,< 6.25 µg/mL,–,Non-toxic,12,10 mm,18 mm
Nn1c(S)nnc1CSc1nnc(Cc2csc(NC(=O)CCl)n2)n1NC(=O)c1cccc([N+](=O)[O-])c1,26 mm,< 6.25 µg/mL,–,Non-toxic,21,18 mm,20 mm
CC(=O)NNC(=O)CSc1nnc(Cc2csc(NC(C)=O)n2)n1NC(=O)c1cccc([N+](=O)[O-])c1,34 mm,< 6.25 µg/mL,–,Non-toxic,29,30 mm,33 mm
CC(=O)Nc1nc(Cc2nnc(SCSc3nnc(Cc4csc(NC(C)=O)n4)n3NC(=O)c3cccc([N+](=O)[O-])c3)n2NC(=O)c2cccc([N+](=O)[O-])c2)cs1,32 mm,< 6.25 µg/mL,–,Non-toxic,26,26 mm,27 mm
COC(=O)CSc1nnc(Cc2csc(NC(C)=O)n2)n1NC(=O)c1ccc(Cl)cc1,16 mm,< 6.25 µg/mL,–,Non-toxic,10,10 mm,20 mm
